Assay outcomes (PubChem BioAssay)
An excerpt weighted towards active compounds, which were near 1.9% of everything screened.
Ins promoter up – insulin promoter activators in MIN6 cells, imaging, high-content screening, mouse beta cells | MIN6 insulin promoter-GFP reporter; stronger effect = higher value | z-score at 5 µM | hit rate 0.3% among 190,000 | AID 1625, 2009;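 active means z-score above 3 at 5 µM with at least 500 cells counted in the well; inconclusive means wells under 500 cells, flagged as cytotoxic or low count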
bCat nuc transl – modulators of beta-catenin nuclear translocation, primary screen, imaging, HeLa cells, immunofluorescence, high-content | nuclear translocation activity, % at 5 µM | AID 1665, 2009 | hit rate 0.3% among 190,000;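 active means nuclear translocation activity above 50% at 5 µM, with a well cell count of 50 or more; inconclusive means wells under 50 cells across six images, flagged as toxic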;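 further: per-cell ratio of nuclear to cytoplasmic median beta-catenin stain intensity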
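Test system: HeLa cells, endogenous beta-catenin; Compound: single 5 µM dose plus 0.02–20 µM confirmation series; Times: compound exposure 24 h at 37°C; Signal: fluorescence imaging of beta-catenin antibody stain plus DAPI; Read-out: % activation, nuclear-to-cytoplasmic median beta-catenin signal ratio per cell.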
MT stabilize HCS – microtubule stabilizers in HeLa cells, primary screen, imaging, high-content imaging | hit rate 0.83% among 200,000 | HeLa tubulin immunostaining HCS, 24 h; share of cells brighter than vehicle mean+2SD | % tubulin-high responders, % at 10 µM | AID 2205, 2009;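 active means plate Z-score above 3 for both tubulin-high and condensed-nucleus cell shares, with cell loss under 80%, at 10 µM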;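 further: anti alpha tubulin signal scored within the nucleus-defined area of each cell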
Autophagy mod – autophagy modulators in MEF cells, primary screen, imaging, high-content, MEF GFP-LC3; MEF GFP-LC3 puncta imaging; test concentration mostly 10 µM; calls only at 10 µM (by protocol); AID 463193, 2010; hit rate 0.98% among 190,000;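 active means percentage of spot-positive cells more than 3 SD above its plate mean, without a fluorescence outlier flag or 80% toxicity; inconclusive means no clear call, values can overlap the other calls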
Each line names hits and unclear results; the compound was inactive in the other large screens.

CC(=O)c1ccc(N2CCN(C(=O)C3CCC3)CC2)cc1	Autophagy mod active (no result: bCat nuc transl)
CCOC(=O)C(C)Sc1nc(-c2cccs2)ccc1C#N (stereo not drawn)	MT stabilize HCS 44
Cc1cc(C)c(C)c(S(=O)(=O)NC(C(=O)O)C(C)C)c1C (stereo not drawn)	none
Clc1ccc(-c2nnc(CNC3CC3)o2)cc1	none
CCOC(=O)c1ccc(NC(=O)COc2ccc(S(=O)(=O)NC(C)CC)cc2)cc1 (stereo not drawn)	Ins promoter up 3.1
O=C(/C=C/c1c(F)cccc1Cl)NCc1ccco1	none
c1ccc2c(-c3csc(-c4ccncc4)n3)c[nH]c2c1	Autophagy mod active (no result: Ins promoter up)
Cc1ccc(CNC(=O)CCc2nc(-c3cccs3)no2)cc1	none (no result: bCat nuc transl)
CCOc1cccc(-c2nnc3sc(-c4cc(OC)c(OC)c(OC)c4)nn23)c1	none
CNC(=S)N/N=C(\C)c1ccc(N2CCOCC2)cc1	none
CCCc1cn(S(=O)(=O)c2ccc(OC)cc2OC)nc1N	none
COc1ccccc1NC(=O)C1=C(C)Nc2nc(-c3cccs3)nn2C1c1cccc(O)c1 (stereo not drawn)	Autophagy mod active
O=C1c2ccccc2C(=O)C1c1ccnc2ccccc12	none (no result: Ins promoter up, bCat nuc transl)
COc1cc(-c2nn3c(-c4ccccc4)nnc3s2)cc(OC)c1OC	Autophagy mod active
Cc1cc(=O)oc2cc(OCC(=O)OCC(=O)NC3CC3)ccc12	Ins promoter up 3.8
CC(C)N1CCC(=NNc2ccc(S(=O)(=O)N3CCOCC3)cc2[N+](=O)[O-])CC1	none (no result: Ins promoter up)
N#C/C(=C/c1ccc(-c2ccc(S(N)(=O)=O)cc2)o1)c1nc2ccccc2s1	Autophagy mod active (no result: Ins promoter up)
COc1ccc(CNC(=O)Cn2ncn3c(cc4ccccc43)c2=O)cc1	none (no result: MT stabilize HCS, Autophagy mod)
COc1ccc(C(=O)/C=C2/Sc3cc4c(cc3N2C)OCO4)cc1	none
COc1cc(/C=C2\SC(=S)N(N(C)c3ccccc3)C2=O)ccc1O	none (no result: MT stabilize HCS, Autophagy mod)
CCCc1cc(-c2[nH]ncc2-c2ccc3c(c2)OCCCO3)c(O)cc1OC	MT stabilize HCS 47
CCN1/C(=C/c2ccc3cc(C)ccc3[n+]2CC)Sc2cc(C)ccc21	Ins promoter up inconclusive, Autophagy mod inconclusive
O=C(C(=O)N1CCCc2ccccc21)c1cn(CC(=O)N2CCOCC2)c2ccccc12	none
C=C(C)COc1ccc(-c2[nH]ncc2Oc2ccccc2OC)c(O)c1	none
CCN(CC)CCn1c(=S)[nH]c2ccc(Cl)cc2c1=O	Ins promoter up 4
CCN1/C(=C/c2cc[n+](C)cc2)C=Cc2cc(C)ccc21	Ins promoter up inconclusive
CCOC(=O)c1cnn(-c2nc(-c3ccc(C)cc3)cs2)c1C(F)(F)F	MT stabilize HCS 29
CCOC(=O)C(C)Oc1ccc(=O)n(-c2ccccc2)n1 (stereo not drawn)	none
C(=N\N1CCN(Cc2cccc3ccccc23)CC1)/c1ccco1	Autophagy mod active (no result: bCat nuc transl)
O=C(Nc1cc(F)cc(F)c1)c1ccc(NCCc2ccccc2)c([N+](=O)[O-])c1	none (no result: Ins promoter up)
CCOc1cc(CNc2ccc3c(c2)OCCO3)cc(Br)c1OCC	bCat nuc transl 120
COc1ccccc1Nc1nnc(SCC2CCCCO2)s1 (stereo not drawn)	MT stabilize HCS 19
CC(=O)c1ccc(N2CCC(C(=O)O)CC2)cc1	none
Nc1ccc2c(c1)C(=O)C(=O)c1ccccc1-2	Ins promoter up inconclusive (no result: bCat nuc transl)
CCOc1ccccc1NC(=O)CN(c1ccc(OC)cc1)S(=O)(=O)c1c(C)noc1C	MT stabilize HCS 17, Autophagy mod active
CCCCOc1ccccc1NC(=O)c1ccco1	none
COc1ccc2cc3cc(C(=O)Nc4ccccc4N4CCN(C)CC4)oc3nc2c1	Autophagy mod active
CC(C)C[C@H](NC(=O)OC(C)(C)C)c1n[nH]c(=S)n1N	none
Cc1nc(NC(=O)c2ccccc2)sc1Cc1ccc2c(c1)OCO2	MT stabilize HCS 11 (no result: bCat nuc transl)
Cc1nc2ccccc2n1-c1nc(-c2ccco2)cc(C(F)(F)F)n1	Ins promoter up inconclusive, Autophagy mod active
C=CCn1c(C)cc(C(=O)CN2NS(=O)(=O)c3ccccc3C2=O)c1C	MT stabilize HCS 8.6
Cc1nc(C(C)N(C)Cc2nc(-c3ccc4c(c3)OCO4)no2)c(C)s1 (stereo not drawn)	none
C=CCn1c(C)cc(C(=O)Cn2ncc(Cl)c(Cl)c2=O)c1C	Ins promoter up inconclusive
COc1ccccc1NC(=O)C1=C(C)NC(SCC(=O)c2ccc(C)cc2)=C(C#N)C1c1ccco1 (stereo not drawn)	Ins promoter up 3.3, Autophagy mod active
CC(C)(C)c1ccc(C(=O)CCCSC2=C(C#N)C(c3ccco3)C3=C(CCCC3=O)N2)cc1 (stereo not drawn)	none
CCOC(=O)c1ccc(N/C=C\C(=O)c2cccc(OC)c2)cc1	none
O=C(NC1CCCC1)c1cnn2c(C(F)(F)F)cc(-c3ccc4c(c3)OCO4)nc12	Autophagy mod active (no result: Ins promoter up, bCat nuc transl)
CCOc1ccccc1NC1=CC(=O)CC(c2ccccc2)C1 (stereo not drawn)	MT stabilize HCS 25
Cc1ccc(-n2c(C)nc3oc4ccccc4c(=O)c3c2=O)cc1	Ins promoter up 3.9
Cc1ccc(C2Oc3ccccc3C3=C2C(c2cccs2)n2ncnc2N3)cc1 (stereo not drawn)	MT stabilize HCS 32
CCOc1ccccc1C(=O)Nc1ccsc1C(=O)OC	bCat nuc transl 57, MT stabilize HCS 28
CC(=O)C1=C(C)NC(SCC(=O)c2cc(Cl)ccc2Cl)=C(C#N)C1c1ccco1 (stereo not drawn)	none
CCOC(=O)N1CCC(NC(=O)CNS(=O)(=O)c2ccc(Br)s2)CC1	MT stabilize HCS 20
C=CCn1cnc2c(c1=O)c1nc3ccccc3nc1n2/N=C/c1cc(OC)c(OC)c(OC)c1	Autophagy mod active
O=C1CC(c2cccc(Cl)c2)Cc2nc(N3CCN(c4ccccc4)CC3)ncc21 (stereo not drawn)	none
Cc1cc(C)c(S(=O)(=O)NCCOc2ccccc2)c(C)c1-n1cnnn1	none
COC(=O)c1c(C)nn(-c2ccc(F)c(Cl)c2)c1-c1cc(C)on1	none (no result: Ins promoter up, MT stabilize HCS, Autophagy mod)
CCN(CC)c1ccc(/C=C(\C#N)c2ccccn2)cc1	MT stabilize HCS 22 (no result: bCat nuc transl)
Cc1ccc(C2CC(=O)NC(SCc3ccccc3)=C2C#N)o1 (stereo not drawn)	Ins promoter up 3.4
COC(=O)CSc1nc2cc(C)ccc2cc1C#N	none
COCCCN=C1NN=C(c2cc(C)n(Cc3ccco3)c2C)CS1	MT stabilize HCS 14 (no result: bCat nuc transl)
COC(=O)NCN1C(=O)C2C3C=CC(C3)C2C1=O (stereo not drawn)	none (no result: Ins promoter up)
O=C1NC(CCc2ccccc2)C(=O)N1Cc1ccc(Br)cc1 (stereo not drawn)	Autophagy mod active
CCOc1ccccc1NC(=O)c1cccc(NC(=O)c2ccco2)c1	bCat nuc transl 72, MT stabilize HCS 41, Autophagy mod active
O=[N+]([O-])c1c(Nc2ccc(O)cc2)cc(N2CCOCC2)c2nonc12	none
N#C/C(=C\C1=C(N2CCOCC2)C(=C\c2ccc(Cl)cc2)/CC1)C(=O)Nc1ccccc1F	Ins promoter up 3.3, Autophagy mod active
